According to ChEMBL document CHEMBL1142736, “Synthesis of novel diarylpyrimidine analogues and their antiviral activity against human immunodeficiency virus type 1” (J Med Chem, 2005):

Assays:
[1] = system: Human immunodeficiency virus 1; assay: Effective concentration against human immunodeficiency virus type 1 mutated at 227C; assay type: functional, organism-based
[2] = system: Human immunodeficiency virus 1; assay: Effective concentration against human immunodeficiency virus type 1 mutated at 103N; assay type: functional, organism-based
[3] = system: Human immunodeficiency virus 1; assay: Effective concentration against human immunodeficiency virus type 1 mutated at 188L; assay type: functional, organism-based
[4] = Cytotoxic concentration against wild type human immunodeficiency virus type 1 […] strain; settings: Human immunodeficiency virus 1
Outline: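 MT-4 cells, 30,000 cells/well, were mock-infected (virus at 200-250 CCID50/well for the infected wells) and exposed to a range of compound concentrations. Plates were held at 37 °C with 5% CO2.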

[5] = system: Human immunodeficiency virus 1; assay: Effective concentration against human immunodeficiency virus type 1 mutated at 227L+106A; assay type: functional, organism-based
[6] = system: Human immunodeficiency virus 1; assay: Effective concentration against human immunodeficiency virus type 1 mutated at 181C; assay type: functional, organism-based
[7] = system: Human immunodeficiency virus 1; assay: Effective concentration against human immunodeficiency virus type 1 mutated at 100I+103N; assay type: functional, organism-based
[8] = system: Human immunodeficiency virus 1; assay: Effective concentration against human immunodeficiency virus type 1 mutated at 103N+181C; assay type: functional, organism-based
[9] = system: Human immunodeficiency virus 1; assay: Effective concentration against human immunodeficiency virus type 1 mutated at 100I; assay type: functional, organism-based
[10] = system: Human immunodeficiency virus 1; assay: Ratio of CC50 and EC50 against wild type human immunodeficiency virus type 1 LAI strain; assay type: functional
[11] = system: Human immunodeficiency virus 1; assay: Effective concentration for the inhibition of wild type human immunodeficiency virus type 1 LAI strain; assay type: functional, organism-based
[12] = system: Human immunodeficiency virus 1; assay: Effective concentration against human immunodeficiency virus type 1 mutated at 103N+181C; ND:Not determined; assay type: functional, organism-based

SMILES | EC50 [1] [µM] | EC50 [2] [µM] | EC50 [3] [µM] | CC50 [4] [µM] | EC50 [5] [µM] | EC50 [6] [µM] | EC50 [7] [µM] | EC50 [8] [µM] | EC50 [9] [µM] | Selectivity index [10] | EC50 [11] [µM] | EC50 [12] [µM]
C/C(=C\C#N)c1cc(C)c(Nc2ccnc(Nc3ccc(C#N)cc3)n2)c(C)c1 | 0.005 | 0.001 | 0.004 | 30 | 0.005 | 0.00251 | 0.00251 | 0.00251 | 0.0008 | 30000 | 0.001 | 
Cc1cc(CC(C)C#N)cc(C)c1Nc1ccnc(Nc2ccc(C#N)cc2)n1 (stereo not drawn) | 0.00631 | 0.00063 | 0.05 | 1 | 0.00316 | 0.002 | 0.0125 | 0.005 | 0.001 | 1578 | 0.00063 | 
Cc1cc(CC#N)cc(C)c1Nc1ccnc(Nc2ccc(C#N)cc2)n1 | 0.01 | 0.00795 | 0.0251 | 10 | 0.125 | 0.0251 |  |  | 0.04 | 12589 | 0.0008 | 
C/C(C#N)=C/c1cc(C)c(Nc2ccnc(Nc3ccc(C#N)cc3)n2)c(C)c1 | 0.005 | 0.001 | 0.0316 | 3 | 0.005 | 0.004 | > 10 | 0.02 | 0.0316 | 3750 | 0.0008 | 
C/C(C#N)=C\c1cc(C)c(Nc2ccnc(Nc3ccc(C#N)cc3)n2)c(C)c1 | 0.00251 | 0.0006 | 0.00316 | 20 | 0.004 | 0.0016 | 0.00795 | 0.002 | 0.0006 | 25000 | 0.0008 | 
Cc1cc(/C=C\C#N)cc(C)c1Nc1ccnc(Nc2ccc(C#N)cc2)n1 | 0.004 | 0.0016 | 0.031 | 30 | 0.004 | 0.005 | 0.794 | 0.0398 | 0.0063 |  | 0.0006 | 
Cc1cc(COCCC#N)cc(C)c1Nc1ccnc(Nc2ccc(C#N)cc2)n1 | 0.01 | 0.00316 | 0.04 | 10 | 0.125 | 0.0316 |  |  | 0.0251 | 15873 | 0.00063 | 
Cc1cc(C#N)cc(C)c1Nc1ccnc(Nc2ccc(C#N)cc2)n1 | 0.1 | 0.002 | 0.0079 | 5 | 0.0126 | 0.0063 | 1 | 0.031 | 0.031 | 12500 | 0.0004 | 
Cc1cc(/C=C(/C#N)CC#N)cc(C)c1Nc1ccnc(Nc2ccc(C#N)cc2)n1 | 0.0125 | 0.00631 | 0.0316 | 2 | 0.0251 | 0.00631 |  |  | 0.0316 | 5012 | 0.0004 | 
O=C1Nc2ccc(Cl)cc2[C@@](C#CC2CC2)(C(F)(F)F)O1 [EFAVIRENZ] | 0.16 | 0.04 | 0.16 | 10 |  | 0.002 | > 10 | 0.04 | 0.04 |  |  | 
Cc1cc(/C(Cl)=C/C#N)cc(C)c1Nc1ccnc(Nc2ccc(C#N)cc2)n1 | 0.0316 | 0.002 | 0.00795 | 30 | 0.00795 | 0.00631 | 0.0316 | 0.00631 | 0.00251 | 7500 | 0.004 | 
Cc1cc(CCC#N)cc(C)c1Nc1ccnc(Nc2ccc(C#N)cc2)n1 | 0.004 | 0.0004 | 0.02 | 3 | 0.004 | 0.0125 | 0.0316 | 0.00251 | 0.00795 | 4782 | 0.00063 | 
Cc1ccnc2c1NC(=O)c1cccnc1N2C1CC1 [NEVIRAPINE] |  | 6.31 | > 10 | 20 |  | 10 |  | > 10 | 0.316 | >500 | 0.0398 | 
Cc1cc(/C=C/C#N)cc(C)c1Nc1ccnc(Nc2ccc(C#N)cc2)n1 [RILPIVIRINE] | 0.002 | 0.0003 | 0.002 | 30 | 0.001 | 0.00126 | 0.00795 | 0.001 | 0.0004 |  |  | 
Cc1cc(/C=C/CC#N)cc(C)c1Nc1ccnc(Nc2ccc(C#N)cc2)n1 | 0.04 | 0.00251 | 0.02 | 10 | 0.05 | 0.0316 | 0.251 | 0.001 | 0.04 | 10000 | 0.001 | 
CC(C)Nc1cccnc1N1CCN(C(=O)c2cc3cc(NS(C)(=O)=O)ccc3[nH]2)CC1 [DELAVIRDINE] |  | 2.51 | 1.26 | > 20 |  | 2 |  |  | 2.51 | >300 | 0.0631 | 20
Cc1cc(-c2ccc(C#N)o2)cc(C)c1Nc1ccnc(Nc2ccc(C#N)cc2)n1 | 0.0316 | 0.00795 | 0.0316 | 10 | 0.0316 | 0.04 | 0.5 |  | 0.0316 | 3162 | 0.004 | 
